ChEMBL document CHEMBL1138514, “Rhodamine inhibitors of P-glycoprotein: an amide/thioamide "switch" for ATPase activity” (J Med Chem, 2009)

How the values were obtained:
[1] = system: C[N+](C)=c1ccc2c(-c3ccccc3)c3cc4c5c(c3[te]c-2c1)CCCN5CCC4; assay: not read
[2] = system: CN(C)c1cccc(-c2c3ccc(=[N+](C)C)cc-3[se]c3cc(N(C)C)ccc23)c1; assay: not read
[3] = system: COc1ccc(-c2c3ccc(=[N+](C)C)cc-3sc3cc(N(C)C)ccc23)cc1OC; assay: not read
[4] = system: CN(C)c1ccc(-c2c3ccc(=[N+](C)C)cc-3[te]c3cc(N(C)C)ccc23)cc1; assay: not read
[5] = system: CN(C)c1cccc(-c2c3ccc(=[N+](C)C)cc-3[te]c3cc(N(C)C)ccc23)c1; assay: not read
[6] = system: CN(C)c1ccc2c(-c3ccsc3C(=O)O)c3ccc(=[N+](C)C)cc-3sc2c1; assay: not read
[7] = system: CCN(CC)C(=O)c1ccc(-c2c3ccc(=[N+](C)C)cc-3[se]c3cc(N(C)C)ccc23)s1; assay: not read
[8] = system: CN(C)c1ccc2c(-c3ccc(C(=O)O)s3)c3ccc(=[N+](C)C)cc-3sc2c1; assay: not read
[9] = system: COc1cccc(-c2c3ccc(=[N+](C)C)cc-3[te]c3cc(N(C)C)ccc23)c1; assay: not read
[10] = system: COc1ccc(-c2c3ccc(=[N+](C)C)cc-3[se]c3cc(N(C)C)ccc23)cc1OC; assay: not read
[11] = system: CN(C)c1ccc2c(CCCOc3ccccc3)c3ccc(=[N+](C)C)cc-3sc2c1; assay: not read
[12] = system: CN(C)c1ccc2c(-c3ccc(C(=O)O)s3)c3ccc(=[N+](C)C)cc-3[te]c2c1; assay: not read
[13] = system: CN(C)c1ccc2c(-c3ccsc3C(=O)O)c3ccc(=[N+](C)C)cc-3[se]c2c1; assay: not read
[14] = system: CN(C)c1ccc2c(-c3ccc(N4CCOCC4)cc3)c3ccc(=[N+](C)C)cc-3sc2c1; assay: not read
[15] = system: COc1cccc(-c2c3ccc(=[N+](C)C)cc-3[se]c3cc(N(C)C)ccc23)c1; assay: not read
[16] = system: CN(C)c1ccc2c(-c3ccccc3)c3ccc(=[N+](C)C)cc-3[te]c2c1; assay: not read
[17] = system: COc1ccc(-c2c3ccc(=[N+](C)C)cc-3sc3cc(N(C)C)ccc23)cc1; assay: not read
[18] = system: CCN(CC)C(=O)c1ccc(-c2c3ccc(=[N+](C)C)cc-3sc3cc(N(C)C)ccc23)s1; assay: (§1) Induction of mouse cysteine-less MDR3 ATPase activity by apparent Michaelis-Menten constant
Method in brief: (§2)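 Isolated P-gp ATPase activity is measured as inorganic phosphate released across a range of rhodamine concentrations. KM is the apparent Michaelis-Menten constant, the concentration giving half-maximal stimulation of ATPase activity.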

[19] = system: COc1ccc(-c2c3ccc(=[N+](C)C)cc-3sc3cc(N(C)C)ccc23)cc1OC; assay: as §1
Method in brief: as §2

[20] = system: CN(C)c1ccc2c(-c3ccc(CCl)cc3)c3ccc(=[N+](C)C)cc-3oc2c1; assay: as §1
Method in brief: as §2

[21] = system: CCN(CC)C(=O)c1ccccc1-c1c2ccc(=[N+](C)C)cc-2sc2cc(N(C)C)ccc12; assay: as §1
Method in brief: as §2

[22] = system: CN(C)c1ccc2c(-c3ccccc3C(=O)O)c3ccc(=[N+](C)C)cc-3sc2c1; assay: as §1
Method in brief: as §2

[23] = system: COC(=O)c1ccccc1-c1c2ccc(=[N+](C)C)cc-2sc2cc(N(C)C)ccc12; assay: as §1
Method in brief: as §2

[24] = system: CCN(CC)C(=O)c1ccc(-c2c3ccc(=[N+](C)C)cc-3[se]c3cc(N(C)C)ccc23)s1; assay: as §1
Method in brief: as §2

[25] = system: CN(C)c1ccc2c(CCCOc3ccccc3)c3ccc(=[N+](C)C)cc-3sc2c1; assay: as §1
Method in brief: as §2

[26] = system: CN(C)c1ccc2c(-c3ccsc3C(=O)O)c3ccc(=[N+](C)C)cc-3[se]c2c1; assay: as §1
Method in brief: as §2

[27] = system: COc1cccc(-c2c3ccc(=[N+](C)C)cc-3[se]c3cc(N(C)C)ccc23)c1; assay: as §1
Method in brief: as §2

[28] = system: CCOC(=O)c1ccc(-c2c3ccc(=[N+](C)C)cc-3sc3cc(N(C)C)ccc23)s1; assay: as §1
Method in brief: as §2

“ATP-dependent translocase ABCB1 (Homo sapiens)” gave a Km [1] of 4.4 µM, a Km [2] of 3.5 µM and a Km [3] of 4.9 µM. For the same substance, the Km [4] was 9 µM, the Km [5] was 2 µM and the Km [6] was 111 µM. The Km [7] was 0.68 µM, the Km [8] was 140 µM and the Km [9] was 3.2 µM. It also gave a Km [10] of 8.3 µM, a Km [11] of 3.2 µM and a Km [12] of 9.6 µM. The Km [13] was 56 µM, the Km [14] was 10 µM and the Km [15] was 3.3 µM. The Km [16] was 8.3 µM.
“ATP-dependent translocase ABCB1 (Mus musculus)” was tested, and the Km [17] was 75 µM, the Km [10] was 67 µM and the Km [18] was 3.4 µM. For the same substance, the Km [19] was 35 µM, the Km [20] was 77 µM and the Km [21] was 5.7 µM. It also gave a Km [22] of 56 µM, a Km [23] of 266 µM and a Km [24] of 3.6 µM. It also gave a Km [25] of 6 µM, a Km [26] of 29 µM and a Km [27] of 44 µM. The Km [28] was 156 µM.
